Test results as given in paper PMC3057461 (Chemistry & biology, 2011).
Where two headings read alike, the source gives them in different places.

Legend:
DnaK-DnaJ interaction = DnaK-DnaJ interaction (Escherichia coli, UniProt P0A6Y8); experiment: DnaK-DnaJ interaction by FRET; type: binding; conditions: for effect on binding of DnaJ to DnaK: ATP 2 mM
DnaK-DnaJ complex = DnaK-DnaJ complex (Escherichia coli, UniProt P0A6Y8); experiment: ATPase assay of the DnaK-DnaJ system; type: biochemical; conditions: for effect on stimulatory activity of DnaJ on DnaK ATPase: DnaJ titration
Sequence of DnaK-DnaJ complex (P0A6Y8 whole entry, one chain of several): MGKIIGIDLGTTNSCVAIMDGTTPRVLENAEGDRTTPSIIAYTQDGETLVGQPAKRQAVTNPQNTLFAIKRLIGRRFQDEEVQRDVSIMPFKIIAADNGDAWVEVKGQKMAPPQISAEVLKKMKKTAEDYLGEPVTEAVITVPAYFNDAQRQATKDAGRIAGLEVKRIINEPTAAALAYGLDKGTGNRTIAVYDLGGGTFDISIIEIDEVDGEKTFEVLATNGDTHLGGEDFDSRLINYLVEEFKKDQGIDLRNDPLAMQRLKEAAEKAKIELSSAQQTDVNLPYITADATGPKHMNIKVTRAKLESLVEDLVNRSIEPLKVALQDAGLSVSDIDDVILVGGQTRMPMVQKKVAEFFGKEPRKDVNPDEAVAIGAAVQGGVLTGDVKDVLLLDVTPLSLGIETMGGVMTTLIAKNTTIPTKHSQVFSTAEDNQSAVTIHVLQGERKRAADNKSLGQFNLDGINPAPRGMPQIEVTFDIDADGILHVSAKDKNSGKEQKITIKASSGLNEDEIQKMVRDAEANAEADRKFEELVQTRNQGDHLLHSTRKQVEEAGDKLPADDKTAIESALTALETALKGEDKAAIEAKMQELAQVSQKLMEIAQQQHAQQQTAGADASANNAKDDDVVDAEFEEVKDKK

DnaK [1] = target: T1, DnaK (Escherichia coli, UniProt P0A6Y8); experiment: Peptide substrate; type: biochemical; conditions: model substrate NRLLLTG
T1 sequence (P0A6Y8 whole entry): as the sequence (P0A6Y8 whole entry, one chain of several) above
Procedure, shortened: (§1)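 ATP turnover was measured for purified E. coli DnaK (His-tag cleaved) in the established ATPase assay, alone or with the stimulating partner named. Results are means of triplicates ± SEM.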

DnaJ = DnaJ (Escherichia coli, UniProt P08622); experiment: Isothermal calorimetry; type: binding; conditions: DnaJ 10 μM; titrations noisy
Sequence of DnaJ (P08622 whole entry): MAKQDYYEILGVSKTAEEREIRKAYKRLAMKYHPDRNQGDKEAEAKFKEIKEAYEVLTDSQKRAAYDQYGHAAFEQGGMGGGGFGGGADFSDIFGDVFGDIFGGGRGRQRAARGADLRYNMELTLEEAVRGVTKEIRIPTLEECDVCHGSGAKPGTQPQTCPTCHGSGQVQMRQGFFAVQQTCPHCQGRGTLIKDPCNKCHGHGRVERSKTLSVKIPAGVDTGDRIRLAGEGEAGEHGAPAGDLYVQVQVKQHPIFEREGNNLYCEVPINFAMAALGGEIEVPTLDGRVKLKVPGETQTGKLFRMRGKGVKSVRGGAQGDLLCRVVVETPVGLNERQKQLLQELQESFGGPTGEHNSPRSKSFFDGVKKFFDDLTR

DnaK [2] = target: T1, DnaK; experiment: Tryptophan fluorescence response of DnaK to ATP binding; conditions: myricetin 100 μM, DnaK 5 μM, ATP 100 μM
Procedure, shortened: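 Apo-DnaK (6 μM) was preincubated with test compound (125 μM) for 1 h at 37 °C. Then 500 μM ATP or buffer (Tris, KCl, MgCl2, pH 7.4) was added as one-fifth of the final volume; these are pre-mix concentrations. Tryptophan emission was scanned from 300–400 nm at 295 nm excitation. Runs were done in triplicate.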

DnaK [3] = target: T1, DnaK; experiment: Intrinsic ATPase activity of DnaK; type: biochemical
Procedure, shortened: as §1

[4] = target: J domain (residues 2–108) (Escherichia coli, UniProt P08622); experiment: Isothermal calorimetry; type: binding; conditions: truncated J domain residues 2–108
Sequence of J domain (residues 2–108) (P08622 2-108): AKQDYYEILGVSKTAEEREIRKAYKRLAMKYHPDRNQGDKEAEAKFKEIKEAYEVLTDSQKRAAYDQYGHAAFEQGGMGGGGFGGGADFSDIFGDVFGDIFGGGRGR

DnaK-DnaJ-GrpE = DnaK-DnaJ-GrpE (Escherichia coli, UniProt P0A6Y8); experiment: ATPase assay of DnaK-DnaJ in the presence of GrpE; type: biochemical; conditions: saturating GrpE (2 μM); DnaK 0.6 μM, DnaJ 1 μM
Sequence of DnaK-DnaJ-GrpE (P0A6Y8 whole entry): as the sequence (P0A6Y8 whole entry, one chain of several) above
Procedure, shortened: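 Purified E. coli DnaK (0.6 μM) and DnaJ (1 μM), with His-tags cleaved, were run in the established ATPase assay with GrpE at 2 μM or a range of GrpE levels. Test compound was given as a dose series, and IC50 was taken from the dose response. Values are means of triplicates ± SEM.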

DnaK-DnaJ = DnaK-DnaJ (Escherichia coli, UniProt P0A6Y8); type: binding
Sequence of DnaK-DnaJ (P0A6Y8 whole entry): as the sequence (P0A6Y8 whole entry, one chain of several) above
Procedure, shortened: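 Firefly luciferase was partially digested and adsorbed onto microtiter wells. DnaK was added with DnaJ titrated, in the presence or absence of test compound. Bound DnaK was detected with an anti-DnaK antibody. Each point is the mean of triplicates ± SEM.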

DnaK (wild type) = DnaK (wild type) (Escherichia coli, UniProt P0A6Y8); experiment: Tryptophan fluorescence quench, apparent affinity of myricetin for DnaK; type: binding; conditions: apparent affinity (Kapp), wild type DnaK 3 μM, ATP 1 mM
Procedure, shortened: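 Test compound was added at various concentrations to wild-type DnaK, read at 342 nm (Ex 295 nm) for tryptophan fluorescence quench. Conditions were 5 μM nucleotide-free DnaK alone, 5 μM DnaK with 2 mM ATP, or 3 μM DnaK with 1 mM ATP. Apo-DnaK was eluted from the ATP column with 1 M NaCl. DnaK-free controls were subtracted. Triplicates, ± SEM.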

DnaK-GrpE = DnaK-GrpE (Escherichia coli, UniProt P0A6Y8); experiment: GrpE-mediated stimulation of DnaK ATP turnover; type: biochemical
Sequence of DnaK-GrpE (P0A6Y8 whole entry): as the sequence (P0A6Y8 whole entry, one chain of several) above
Procedure, shortened: as §1

DnaK K106A = DnaK K106A (Escherichia coli, UniProt P0A6Y8, K106A); experiment: Tryptophan fluorescence quench, DnaK K106A control mutant; type: binding
Procedure, shortened: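 DnaK alanine mutants were used at 3 μM with 1 mM ATP. Test compound was added at various concentrations, and quench of intrinsic tryptophan fluorescence was read at 342 nm (Ex 295 nm). Readings from controls lacking DnaK were subtracted, and apparent affinity was derived from the concentration series.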

DnaK-J domain = DnaK-J domain (Escherichia coli, UniProt P0A6Y8); experiment: J domain stimulation of DnaK ATP turnover; type: biochemical
Sequence of DnaK-J domain (P0A6Y8 whole entry, the tested form may be a part): as the sequence (P0A6Y8 whole entry, one chain of several) above
Procedure, shortened: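 For J-domain-stimulated turnover, His-tagged DnaJ J domain (residues 2–108) was purified with an extra gel-filtration step and stored in Tris pH 7.5 with 150 mM KCl and 5 mM MgCl2. It was then run in the established DnaK ATPase assay. Results are means of triplicates ± SEM.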

[5] = read-out: IC50 against the DnaK-DnaJ system, DnaK 0.6 μM, DnaJ 1 μM

Sequence of DnaK-DnaJ interaction (P0A6Y8 whole entry): as the sequence (P0A6Y8 whole entry, one chain of several) above

(±)-catechin
effect on binding of DnaJ to DnaK (DnaK-DnaJ interaction): did not inhibit

O=c1cc(-c2cc(O)c(O)c(O)c2)oc2cc(O)cc(O)c12 [hieracin]
IC50 (DnaK-DnaJ complex; [5]): 28.2 µM

O=c1c(O)c(-c2ccc(O)c(O)c2)oc2cc(O)cc(O)c12 [quercetin]
IC50 (DnaK-DnaJ complex): 27.6 µM
inhibition (up to, maximal) (DnaK-DnaJ complex; DnaK 0.6 μM, DnaJ 1 μM): up to 67%

O=c1c(O)c(-c2cc(O)c(O)c(O)c2)oc2cc(O)cc(O)c12 [myricetin]
effect on peptide-mediated stimulation of ATP turnover (DnaK [1]): no effect
binding to DnaJ by ITC (DnaJ): no apparent affinity
tryptophan fluorescence response to ATP binding (DnaK [2]): responded normally
effect on intrinsic ATPase activity of DnaK (DnaK [3]): no effect
binding to J domain by ITC [4]: failed to bind
apparent affinity of myricetin in the presence of DnaJ and GrpE (DnaK-DnaJ-GrpE): significantly enhanced
decrease of maximal amount of bound DnaK (DnaK-DnaJ; 20 μM myricetin): approximately 40%
amount of DnaJ required to promote DnaK binding to luciferase (DnaK-DnaJ; 20 μM myricetin (62 nM without compound)): 1 µM
Kd (DnaK (wild type)): 55 ± 7 µM
effect on stimulation of DnaK by GrpE (DnaK-GrpE): did not influence
Kd (DnaK K106A): 43 ± 5 µM
effect on J domain stimulatory activity (DnaK-J domain): able to block
weakening of Kapp between DnaJ and DnaK (DnaK-DnaJ interaction; 25 μM myricetin, Kapp approx. 560 nM without compound): 5.3 fold
effect on binding of DnaJ to DnaK (DnaK-DnaJ interaction): significantly reduced
IC50 (DnaK-DnaJ complex): 14.5 µM
inhibition (up to, maximal) (DnaK-DnaJ complex; DnaK 0.6 μM, DnaJ 1 μM): up to 75%
effect on stimulatory activity of DnaJ on DnaK ATPase (DnaK-DnaJ complex; myricetin 50 μM): dramatically weakened
effect on stimulatory activity of DnaJ on DnaK ATPase (DnaK-DnaJ complex; myricetin 200 μM): completely suppressed
inhibition at 200 µM (DnaK-DnaJ complex; read-out: percent inhibition): 75%

COc1cc(OC)c2c(=O)c(O)c(-c3ccc(OC)c(OC)c3)oc2c1 [QTE, quercetin tetramethyl (5,7,3′,4′) ether]
IC50 (DnaK-DnaJ complex; [5]): > 200 µM

O=C(O[C@@H]1Cc2c(O)cc(O)cc2O[C@@H]1c1ccc(O)c(O)c1)c1cc(O)c(O)c(O)c1 [ECG, epicatechin-3-gallate]
IC50 (DnaK-DnaJ complex): 6 ± 0.9 µM

COc1cc(O)c2c(=O)c(O)c(-c3ccc(O)c(O)c3)oc2c1 [rhamnetin]
activity against DnaK-DnaJ (DnaK-DnaJ complex; DnaK 0.6 μM, DnaJ 1 μM): inactive

O=c1c(O)c(-c2ccc(O)cc2)oc2cc(O)cc(O)c12 [kaempferol]
IC50 (DnaK-DnaJ complex): > 200 µM

O=c1cc(-c2ccc(O)c(O)c2)oc2cc(O)cc(O)c12 [luteolin]
IC50 (DnaK-DnaJ complex): 9.4 µM
